ChEMBL document CHEMBL5724801, “EUbOPEN Chemogenomics Library - Multiplex” (2024)
Values joined by “and” are separate entries in the source; they are usually repeats but may differ in a detail not shown here. Equal values may be shown once.

Tested on: Fibroblast
Assay: Multiplex assay against human fibroblast
Assay type: toxicity, cell-based
Summary of the method: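 Cells stained live at seeding with Hoechst33342, BioTracker Green Microtubule Cytoskeleton Dye, MitoTracker Red and Annexin V Alexa Fluor 680 were imaged on a CQ1 microscope at 37°C and 5% CO2 after compound addition. Their classification by CellPathfinder machine-learning gating ran from Hoechst high-intensity objects versus normal cells, to healthy, pyknosed or fragmented nuclei among normal cells, to mitotic or apoptotic among pyknosed cells. Tubulin, mitochondrial-mass and membrane-permeability phenotypes are per cents of healthy-nucleus cells.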

[1] = 12 h, 1 µM, compound concentration 1 uM
[2] = 12 h, 10 µM, compound concentration 10 uM
[3] = 24 h, 1 µM, compound concentration 1 uM
[4] = 24 h, 10 µM, compound concentration 10 uM
[5] = 48 h, 1 µM, compound concentration 1 uM
[6] = 48 h, 10 µM, compound concentration 10 uM

## COCCNc1nc2ccc(C#CC3(O)CCCCC3)cc2n1-c1ccnc(N)n1
[1]
  Population Apoptotic (%): 15.09% and 20.51%
  Population Fragmented Nuclei (%): 19.05% and 7.25%
  Population Healthy Nuclei (%): 44.9% and 73.91%
  Population Hoechst High Intensity Objects (%): 0%
  Population Membrane Permeable-Phenotype (%): 4.55% and 1.96%
  Population Mitochondria Different-Phenotype (%): 9.09% and 12.42%
  Population Mitotic Cells (%): 84.91% and 79.49%
  Population Normal (%): 100%
  Population Pyknosed Nuclei (%): 36.05% and 18.84%
  Population Tubulin-Different-Phenotype (%): 18.18% and 27.45%
  Total Cell Count: 147 and 207
[2]
  Population Apoptotic (%): 2.5% and 7.32%
  Population Fragmented Nuclei (%): 15.71% and 12.57%
  Population Healthy Nuclei (%): 46.19% and 64%
  Population Hoechst High Intensity Objects (%): 0%
  Population Membrane Permeable-Phenotype (%): 7.22% and 1.79%
  Population Mitochondria Different-Phenotype (%): 27.84% and 21.43%
  Population Mitotic Cells (%): 97.5% and 92.68%
  Population Normal (%): 100%
  Population Pyknosed Nuclei (%): 38.1% and 23.43%
  Population Tubulin-Different-Phenotype (%): 56.7% and 54.46%
  Total Cell Count: 210 and 175
[3]
  Population Apoptotic (%): 9.76% and 17.39%
  Population Fragmented Nuclei (%): 9.09% and 9.43%
  Population Healthy Nuclei (%): 62.24% and 79.72%
  Population Hoechst High Intensity Objects (%): 0%
  Population Membrane Permeable-Phenotype (%): 3.37% and 5.33%
  Population Mitochondria Different-Phenotype (%): 11.24% and 10.06%
  Population Mitotic Cells (%): 90.24% and 82.61%
  Population Normal (%): 100%
  Population Pyknosed Nuclei (%): 28.67% and 10.85%
  Population Tubulin-Different-Phenotype (%): 19.1% and 25.44%
  Total Cell Count: 143 and 212
[4]
  Population Apoptotic (%): 12.33% and 20.59%
  Population Fragmented Nuclei (%): 14.35% and 10.86%
  Population Healthy Nuclei (%): 51.85% and 69.71%
  Population Hoechst High Intensity Objects (%): 0%
  Population Membrane Permeable-Phenotype (%): 3.57% and 1.64%
  Population Mitochondria Different-Phenotype (%): 25% and 18.03%
  Population Mitotic Cells (%): 87.67% and 79.41%
  Population Normal (%): 100%
  Population Pyknosed Nuclei (%): 33.8% and 19.43%
  Population Tubulin-Different-Phenotype (%): 66.96% and 65.57%
  Total Cell Count: 216 and 175
[5]
  Population Apoptotic (%): 22.22% and 37.5%
  Population Fragmented Nuclei (%): 10.74% and 6.49%
  Population Healthy Nuclei (%): 77.18% and 86.58%
  Population Hoechst High Intensity Objects (%): 0%
  Population Membrane Permeable-Phenotype (%): 1.74% and 2.5%
  Population Mitotic Cells (%): 77.78% and 62.5%
  Population Normal (%): 100%
  Population Pyknosed Nuclei (%): 12.08% and 6.93%
  Population Tubulin-Different-Phenotype (%): 10.43% and 26.5%
  Total Cell Count: 149 and 231
[6]
  Population Apoptotic (%): 11.43% and 24%
  Population Fragmented Nuclei (%): 12.66% and 9.66%
  Population Healthy Nuclei (%): 72.57% and 76.14%
  Population Hoechst High Intensity Objects (%): 0%
  Population Membrane Permeable-Phenotype (%): 2.91% and 5.97%
  Population Mitochondria Different-Phenotype (%): 18.02% and 10.45%
  Population Mitotic Cells (%): 88.57% and 76%
  Population Normal (%): 100%
  Population Pyknosed Nuclei (%): 14.77% and 14.2%
  Population Tubulin-Different-Phenotype (%): 42.44% and 58.96%
  Total Cell Count: 237 and 176

## Br.CS(=O)(=O)Nc1c(O)ccc2c1CCCC2C1=NCCN1 (centres undefined)
[1]
  Population Apoptotic (%): 17% and 31%
  Population Healthy Nuclei (%): 76% and 47%
  Population Hoechst High Intensity Objects (%): 1% and 8%
  Population Membrane Permeable-Phenotype (%): 0% and 7%
  Population Mitochondria Different-Phenotype (%): 5% and 8%
  Population Mitotic Cells (%): 82% and 68%
  Population Normal (%): 98% and 91%
  Population Pyknosed Nuclei (%): 14% and 19%
  Population Tubulin-Different-Phenotype (%): 20% and 38%
  Total Cell Count: 167 and 192
[2]
  Population Apoptotic (%): 38% and 33%
  Population Fragmented Nuclei (%): 20% and 38%
  Population Healthy Nuclei (%): 47% and 45%
  Population Hoechst High Intensity Objects (%): 6% and 0%
  Population Mitochondria Different-Phenotype (%): 7% and 5%
  Population Mitotic Cells (%): 61% and 66%
  Population Normal (%): 93% and 99%
  Population Pyknosed Nuclei (%): 31% and 16%
  Population Tubulin-Different-Phenotype (%): 21% and 43%
  Total Cell Count: 148 and 129
[3]
  Population Apoptotic (%): 56% and 33%
  Population Fragmented Nuclei (%): 12% and 25%
  Population Healthy Nuclei (%): 77% and 60%
  Population Hoechst High Intensity Objects (%): 1% and 7%
  Population Membrane Permeable-Phenotype (%): 0% and 2%
  Population Mitochondria Different-Phenotype (%): 3% and 7%
  Population Mitotic Cells (%): 43% and 66%
  Population Normal (%): 98% and 92%
  Population Pyknosed Nuclei (%): 10% and 14%
  Population Tubulin-Different-Phenotype (%): 16% and 41%
  Total Cell Count: 159 and 180
[4]
  Population Apoptotic (%): 48% and 41%
  Population Fragmented Nuclei (%): 16% and 41%
  Population Healthy Nuclei (%): 60% and 44%
  Population Hoechst High Intensity Objects (%): 3% and 0%
  Population Membrane Permeable-Phenotype (%): 0% and 10%
  Population Mitochondria Different-Phenotype (%): 2% and 10%
  Population Mitotic Cells (%): 51% and 58%
  Population Normal (%): 96% and 99%
  Population Pyknosed Nuclei (%): 23% and 13%
  Population Tubulin-Different-Phenotype (%): 24% and 41%
  Total Cell Count: 148 and 130
[5]
  Population Apoptotic (%): 57% and 38%
  Population Fragmented Nuclei (%): 14% and 26%
  Population Healthy Nuclei (%): 76% and 61%
  Population Hoechst High Intensity Objects (%): 4% and 5%
  Population Membrane Permeable-Phenotype (%): 4% and 0%
  Population Mitochondria Different-Phenotype (%): 3% and 9%
  Population Mitotic Cells (%): 42% and 61%
  Population Normal (%): 95% and 94%
  Population Pyknosed Nuclei (%): 8% and 12%
  Population Tubulin-Different-Phenotype (%): 24% and 41%
  Total Cell Count: 167 and 177
[6]
  Population Apoptotic (%): 61% and 33%
  Population Fragmented Nuclei (%): 22% and 48%
  Population Healthy Nuclei (%): 61% and 44%
  Population Hoechst High Intensity Objects (%): 6% and 1%
  Population Membrane Permeable-Phenotype (%): 1% and 3%
  Population Mitochondria Different-Phenotype (%): 2% and 9%
  Population Mitotic Cells (%): 38% and 66%
  Population Normal (%): 93% and 98%
  Population Pyknosed Nuclei (%): 15% and 7%
  Population Tubulin-Different-Phenotype (%): 21% and 45%
  Total Cell Count: 145 and 127
